Activity calls are given as the source filed them. No cut-off for these calls is given here.
What was measured:
[1] = test system: dengue virus type 2; test: Antiviral activity against DENV2 16681 infected in African green monkey Vero E6 cells assessed as inhibitory rate of NS4B positive cells at 10 uM measured after 96 hrs incubation by DAPI staining based immunofluorescence method; type: functional; conditions: Dengue virus, 16681, Vero C1008, 96 h
Outline: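 Vero E6 cells in DMEM infected with DENV2 strain 16681 at MOI 0.01, treated at once with compound (0, 0.1, 1, 10 μM), 96 h. Immunofluorescence with anti-NS4B antibody and DAPI counterstain. Infectivity taken as NS4B-positive cells over DAPI-stained total cells. Inhibitory rate = (1 − NS4B-positive % treated infected / NS4B-positive % mock-treated infected) × 100.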

[2] = test system: dengue virus type 2; test: Antiviral activity against DENV2 16681 infected in African green monkey Vero E6 cells assessed as reduction in virus induced cytopathic effect at 10 uM measured after 96 hrs by reverse phase contrast microscopy; type: functional, organism-based; conditions: Vero C1008
Outline: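 Vero E6 cells in supporting DMEM infected with DENV2 strain 16681 (MOI 0.01), then treated immediately with compound at 10 μM. After 96 h incubation, cytopathic effect photographed by reverse phase-contrast microscopy and scored semi-quantitatively (−, +, ++, +++) against infected controls.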

[3] = test system: dengue virus type 2; test: Antiviral activity against DENV2 16681 infected in African green monkey Vero E6 cells assessed as inhibitory rate of NS4B positive cells measured after 96 hrs incubation by DAPI staining based immunofluorescence method; type: functional, organism-based; conditions: for IC50: Dengue virus, 16681, Vero C1008, 96 h; for inhibition: Vero C1008
Outline: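 Vero E6 cells in DMEM, infected with DENV2 strain 16681 at MOI 0.01 and treated with compound (0, 0.1, 1, 10 μM; single 10 μM for screening). After 96 h, immunofluorescence with anti-NS4B antibody and DAPI nuclear counterstain. Infectivity = NS4B-positive cells / DAPI-stained cells. Inhibitory rate = (1 − NS4B-positive % treated / NS4B-positive % mock-treated infected) × 100. IC50 derived from NS4B-positive percentages across concentrations.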

[4] = Therapeutic index, ratio of CC50 for African green monkey Vero E6 cells to IC50 for DENV2 16681 infected in African green monkey Vero E6 cells; type: toxicity, Vero C1008; conditions: read-out: Ratio CC50/IC50
Outline: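 TI = CC50/IC50. CC50 comes from the Vero E6 MTT survival test. IC50 comes from the NS4B-positive cell fraction by immunofluorescence in DENV2 16681-infected Vero E6 cells (MOI 0.01, 96 h, 0–10 μM).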

[5] = test system: dengue virus type 2; test: Antiviral activity against DENV2 16681 infected in African green monkey Vero E6 cells assessed as reduction in virus induced cytopathic effect measured after 96 hrs by reverse phase contrast microscopy; type: functional, organism-based; conditions: Vero C1008
Outline: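 Vero E6 cells in DMEM infected with DENV2 16681 at MOI 0.01, compound added immediately (screen at 10 μM, then 0, 0.1, 1, 10 μM). Photographed 96 h post infection by phase-contrast microscopy. CPE reduction scored qualitatively (−, +, ++, +++).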

[6] = test system: Vero C1008; test: Cytotoxicity against African green monkey Vero E6 cells assessed as reduction in survival rate measured after 48 hrs by MTT assay; type: cell-based; conditions: chlorocebus sabaeus, vero c1008, 48 h
Outline: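 MTT viability test on Vero E6 cells in DMEM over a range of compound concentrations. CC50 calculated from survival of treated cells relative to mock cells.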

| Compound | inhibition at 10 µM [1] | inhibition [2] | also measured |
| --- | --- | --- | --- |
| COC(=O)[C@@H](CC(C)C)NC(=O)[C@H]1O[C@@H](O[C@H]2[C@@H](O[C@H]3CC[C@]4(C)[C@H]5C(=O)C=C6[C@@H]7C[C@@](C)(C(=O)N[C@H](CC(C)C)C(=O)OC)CC[C@]7(C)CC[C@@]6(C)[C@]5(C)CC[C@H]4C3(C)C)O[C@H](C(=O)N[C@H](CC(C)C)C(=O)OC)[C@@H](O)[C@@H]2O)[C@H](O)[C@@H](O)[C@@H]1O | 53.1% | Active |  |
| COC(=O)[C@@]1(C)CC[C@]2(C)CC[C@]3(C)C(=CC(=O)[C@@H]4[C@@]5(C)CC[C@H](O[C@H]6O[C@H](C(=O)N/N=C/c7ccc(N(C)C)cc7)[C@@H](O)[C@H](O)[C@H]6O[C@@H]6O[C@H](C(=O)N/N=C/c7ccc(N(C)C)cc7)[C@@H](O)[C@H](O)[C@H]6O)C(C)(C)[C@@H]5CC[C@]43C)[C@@H]2C1 |  | inactive |  |
| COC(=O)C[C@H](NC(=O)[C@H]1O[C@@H](O[C@H]2[C@@H](O[C@H]3CC[C@]4(C)[C@H]5C(=O)C=C6[C@@H]7C[C@@](C)(C(=O)O)CC[C@]7(C)CC[C@@]6(C)[C@]5(C)CC[C@H]4C3(C)C)O[C@H](C(=O)N[C@@H](CC(=O)OC)C(=O)OC)[C@@H](O)[C@@H]2O)[C@H](O)[C@@H](O)[C@@H]1O)C(=O)O | 35.8% | Active |  |
| COC(=O)[C@@H](Cc1c[nH]c2ccccc12)NC(=O)[C@H]1O[C@@H](O[C@H]2[C@@H](O[C@H]3CC[C@]4(C)[C@H]5C(=O)C=C6[C@@H]7C[C@@](C)(C(=O)N[C@H](Cc8c[nH]c9ccccc89)C(=O)OC)CC[C@]7(C)CC[C@@]6(C)[C@]5(C)CC[C@H]4C3(C)C)O[C@H](C(=O)N[C@H](Cc3c[nH]c4ccccc34)C(=O)OC)[C@@H](O)[C@@H]2O)[C@H](O)[C@@H](O)[C@@H]1O |  | inactive |  |
| COC(=O)CC[C@H](NC(=O)[C@H]1O[C@@H](O[C@H]2[C@@H](O[C@H]3CC[C@]4(C)[C@H]5C(=O)C=C6[C@@H]7C[C@@](C)(C(=O)N[C@@H](CCC(=O)OC)C(=O)OC)CC[C@]7(C)CC[C@@]6(C)[C@]5(C)CC[C@H]4C3(C)C)O[C@H](C(=O)N[C@@H](CCC(=O)OC)C(=O)OC)[C@@H](O)[C@@H]2O)[C@H](O)[C@@H](O)[C@@H]1O)C(=O)OC |  | inactive |  |
| COC(=O)[C@@H](Cc1ccccc1)NC(=O)[C@H]1O[C@@H](O[C@H]2[C@@H](O[C@H]3CC[C@]4(C)[C@H]5C(=O)C=C6[C@@H]7C[C@@](C)(C(=O)N[C@H](Cc8ccccc8)C(=O)OC)CC[C@]7(C)CC[C@@]6(C)[C@]5(C)CC[C@H]4C3(C)C)O[C@H](C(=O)N[C@H](Cc3ccccc3)C(=O)OC)[C@@H](O)[C@@H]2O)[C@H](O)[C@@H](O)[C@@H]1O |  | inactive |  |
| COC(=O)CCCCCCCCCCNC(=O)[C@H]1O[C@@H](O[C@H]2[C@@H](O[C@H]3CC[C@]4(C)[C@H]5C(=O)C=C6[C@@H]7C[C@@](C)(C(=O)O)CC[C@]7(C)CC[C@@]6(C)[C@]5(C)CC[C@H]4C3(C)C)O[C@H](C(=O)NCCCCCCCCCCC(=O)OC)[C@@H](O)[C@@H]2O)[C@H](O)[C@@H](O)[C@@H]1O | 79.5% | Active | IC50 [3]: 1.2 µM; inhibition [3]: Dose-dependent effect; selectivity ratio [4]: > 80; inhibition [5]: Dose-dependent effect; CC50 [6]: > 100 µM |
| COC(=O)[C@H](CC(C)C)NC(=O)[C@H]1O[C@@H](O[C@H]2[C@@H](O[C@H]3CC[C@]4(C)[C@H]5C(=O)C=C6[C@@H]7C[C@@](C)(C(=O)N[C@@H](CC(C)C)C(=O)OC)CC[C@]7(C)CC[C@@]6(C)[C@]5(C)CC[C@H]4C3(C)C)O[C@H](C(=O)N[C@@H](CC(C)C)C(=O)OC)[C@@H](O)[C@@H]2O)[C@H](O)[C@@H](O)[C@@H]1O |  | inactive |  |
| CC1(C)[C@@H](O[C@H]2O[C@H](C(=O)O)[C@@H](O)[C@H](O)[C@H]2O[C@@H]2O[C@H](C(=O)O)[C@@H](O)[C@H](O)[C@H]2O)CC[C@]2(C)[C@H]3C(=O)C=C4[C@@H]5C[C@@](C)(C(=O)O)CC[C@]5(C)CC[C@@]4(C)[C@]3(C)CC[C@@H]12 [GLYCYRRHIZIN] | 70.5% | Active | IC50 [3]: 8.1 µM; inhibition [3]: Dose-dependent effect; selectivity ratio [4]: > 12.3; inhibition [5]: Dose-dependent effect; CC50 [6]: > 100 µM |
| CC[C@H](C)[C@H](NC(=O)[C@H]1O[C@@H](O[C@H]2[C@@H](O[C@H]3CC[C@]4(C)[C@H]5C(=O)C=C6[C@@H]7C[C@@](C)(C(=O)N[C@H](C(=O)OC)[C@@H](C)CC)CC[C@]7(C)CC[C@@]6(C)[C@]5(C)CC[C@H]4C3(C)C)O[C@H](C(=O)N[C@H](C(=O)OC)[C@@H](C)CC)[C@@H](O)[C@@H]2O)[C@H](O)[C@@H](O)[C@@H]1O)C(=O)OC |  | inactive |  |
| COC(=O)[C@H](Cc1ccc(O)cc1)NC(=O)[C@H]1O[C@@H](O[C@H]2[C@@H](O[C@H]3CC[C@]4(C)[C@H]5C(=O)C=C6[C@@H]7C[C@@](C)(C(=O)N[C@@H](Cc8ccc(O)cc8)C(=O)OC)CC[C@]7(C)CC[C@@]6(C)[C@]5(C)CC[C@H]4C3(C)C)O[C@H](C(=O)N[C@@H](Cc3ccc(O)cc3)C(=O)OC)[C@@H](O)[C@@H]2O)[C@H](O)[C@@H](O)[C@@H]1O |  | inactive |  |
| COC(=O)[C@@]1(C)CC[C@]2(C)CC[C@]3(C)C(=CC(=O)[C@@H]4[C@@]5(C)CC[C@H](O[C@H]6O[C@H](C(=O)N/N=C/c7ccncc7)[C@@H](O)[C@H](O)[C@H]6O[C@@H]6O[C@H](C(=O)N/N=C/c7ccncc7)[C@@H](O)[C@H](O)[C@H]6O)C(C)(C)[C@@H]5CC[C@]43C)[C@@H]2C1 |  | inactive |  |
| COC(=O)[C@H](CCSC)NC(=O)[C@H]1O[C@@H](O[C@H]2[C@@H](O[C@H]3CC[C@]4(C)[C@H]5C(=O)C=C6[C@@H]7C[C@@](C)(C(=O)N[C@@H](CCSC)C(=O)OC)CC[C@]7(C)CC[C@@]6(C)[C@]5(C)CC[C@H]4C3(C)C)O[C@H](C(=O)N[C@@H](CCSC)C(=O)OC)[C@@H](O)[C@@H]2O)[C@H](O)[C@@H](O)[C@@H]1O | 66.3% | Active | IC50 [3]: 4.5 µM; inhibition [3]: Dose-dependent effect; selectivity ratio [4]: > 22.2; inhibition [5]: Dose-dependent effect; CC50 [6]: > 100 µM |
| COC(=O)[C@@H](NC(=O)[C@H]1O[C@@H](O[C@H]2[C@@H](O[C@H]3CC[C@]4(C)[C@H]5C(=O)C=C6[C@@H]7C[C@@](C)(C(=O)N[C@H](C(=O)OC)C(C)C)CC[C@]7(C)CC[C@@]6(C)[C@]5(C)CC[C@H]4C3(C)C)O[C@H](C(=O)N[C@H](C(=O)OC)C(C)C)[C@@H](O)[C@@H]2O)[C@H](O)[C@@H](O)[C@@H]1O)C(C)C |  | inactive |  |
| COC(=O)[C@@]1(C)CC[C@]2(C)CC[C@]3(C)C(=CC(=O)[C@@H]4[C@@]5(C)CC[C@H](O[C@H]6O[C@H](C(=O)N/N=C/c7ccc(O)cc7)[C@@H](O)[C@H](O)[C@H]6O[C@@H]6O[C@H](C(=O)N/N=C/c7ccc(O)cc7)[C@@H](O)[C@H](O)[C@H]6O)C(C)(C)[C@@H]5CC[C@]43C)[C@@H]2C1 | 32.5% | Active |  |
| COC(=O)[C@@]1(C)CC[C@]2(C)CC[C@]3(C)C(=CC(=O)[C@@H]4[C@@]5(C)CC[C@H](O[C@H]6O[C@H](C(=O)NN)[C@@H](O)[C@H](O)[C@H]6O[C@@H]6O[C@H](C(=O)NN)[C@@H](O)[C@H](O)[C@H]6O)C(C)(C)[C@@H]5CC[C@]43C)[C@@H]2C1 |  | inactive |  |
| CC1(C)[C@@H](O[C@H]2O[C@H](C(=O)N[C@@H](Cc3ccccc3)C(=O)O)[C@@H](O)[C@H](O)[C@H]2O[C@@H]2O[C@H](C(=O)N[C@@H](Cc3ccccc3)C(=O)O)[C@@H](O)[C@H](O)[C@H]2O)CC[C@]2(C)[C@H]3C(=O)C=C4[C@@H]5C[C@@](C)(C(=O)N[C@@H](Cc6ccccc6)C(=O)O)CC[C@]5(C)CC[C@@]4(C)[C@]3(C)CC[C@@H]12 |  | inactive |  |
| COC(=O)[C@H](Cc1ccccc1)NC(=O)[C@H]1O[C@@H](O[C@H]2[C@@H](O[C@H]3CC[C@]4(C)[C@H]5C(=O)C=C6[C@@H]7C[C@@](C)(C(=O)N[C@@H](Cc8ccccc8)C(=O)OC)CC[C@]7(C)CC[C@@]6(C)[C@]5(C)CC[C@H]4C3(C)C)O[C@H](C(=O)N[C@@H](Cc3ccccc3)C(=O)OC)[C@@H](O)[C@@H]2O)[C@H](O)[C@@H](O)[C@@H]1O |  | inactive |  |

Source: ChEMBL document CHEMBL4396972, “Glycyrrhizic acid derivatives as Dengue virus inhibitors” (Bioorg Med Chem Lett, 2019)
